Source: ChEMBL document CHEMBL2412953, “Synthesis and biological evaluation of new N-alkylcarbazole derivatives as STAT3 inhibitors: preliminary study” (Eur J Med Chem, 2013)
Each block holds one compound with its values, some of them ahead of it. Activity calls are given as the source filed them. No cut-off for these calls is given here.

How the values were obtained:
[1] = target: Signal transducer and activator of transcription 3 (Homo sapiens) (UniProt P40763); assay: Inhibition of IL-6-stimulated STAT3 activation in human THP1 cells at 50 uM incubated for 30 mins prior to IL-6 stimulation measured after 15 mins by EMSA relative to control; type: cell-based; conditions: THP-1
Outline: (§1)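 THP-1 cells (1.5 × 10⁶/mL; RPMI 1640, 10% FBS, 37 °C, 5% CO₂) pretreated 30 min with compound, then IL-6 20 ng/mL for 15 min. Nuclear extracts, made with protease inhibitors, were assayed for STAT3 DNA-binding by EMSA in Hepes pH 7.9 buffer with poly(dI-dC). Gel bands quantified by densitometry; % inhibition versus IL-6 alone, mean ± SD.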

[2] = target: Signal transducer and activator of transcription 3 (Homo sapiens) (UniProt P40763); assay: Inhibition of IL-6-induced cytosolic STAT3 phosphorylation at Tyr705 in human THP1 cells at 50 uM incubated for 30 mins prior to IL-6 induction measured after 15 mins by Western blot analysis; type: cell-based; conditions: THP-1
Outline: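 THP-1 cells (1.5 × 10⁶/mL) pretreated 30 min, then IL-6 20 ng/mL for 15 min. Cells were lysed at 4 °C in HEPES pH 7.4 NP-40 buffer with protease and phosphatase inhibitors. Lysate protein was run on 7.5% SDS-PAGE, blotted to PVDF and probed overnight at 4 °C with rabbit anti-phospho-Tyr705 STAT3.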

THP-1 [3] = assay: Effect on total STAT3 level in IL-6-stimulated human THP1 cells at 50 uM incubated for 30 mins prior to IL-6 stimulation measured after 15 mins by Western blot analysis; type: functional, cell-based
[4] = target: T1, Signal transducer and activator of transcription 1-alpha/beta (Homo sapiens) (UniProt P42224); assay: Inhibition of IFNgamma-induced STAT1 activation in human THP1 cells at 50 uM incubated for 30 mins prior to IFNgamma induction measured after 30 mins by EMSA; type: cell-based; conditions: THP-1
T1 sequence (whole entry): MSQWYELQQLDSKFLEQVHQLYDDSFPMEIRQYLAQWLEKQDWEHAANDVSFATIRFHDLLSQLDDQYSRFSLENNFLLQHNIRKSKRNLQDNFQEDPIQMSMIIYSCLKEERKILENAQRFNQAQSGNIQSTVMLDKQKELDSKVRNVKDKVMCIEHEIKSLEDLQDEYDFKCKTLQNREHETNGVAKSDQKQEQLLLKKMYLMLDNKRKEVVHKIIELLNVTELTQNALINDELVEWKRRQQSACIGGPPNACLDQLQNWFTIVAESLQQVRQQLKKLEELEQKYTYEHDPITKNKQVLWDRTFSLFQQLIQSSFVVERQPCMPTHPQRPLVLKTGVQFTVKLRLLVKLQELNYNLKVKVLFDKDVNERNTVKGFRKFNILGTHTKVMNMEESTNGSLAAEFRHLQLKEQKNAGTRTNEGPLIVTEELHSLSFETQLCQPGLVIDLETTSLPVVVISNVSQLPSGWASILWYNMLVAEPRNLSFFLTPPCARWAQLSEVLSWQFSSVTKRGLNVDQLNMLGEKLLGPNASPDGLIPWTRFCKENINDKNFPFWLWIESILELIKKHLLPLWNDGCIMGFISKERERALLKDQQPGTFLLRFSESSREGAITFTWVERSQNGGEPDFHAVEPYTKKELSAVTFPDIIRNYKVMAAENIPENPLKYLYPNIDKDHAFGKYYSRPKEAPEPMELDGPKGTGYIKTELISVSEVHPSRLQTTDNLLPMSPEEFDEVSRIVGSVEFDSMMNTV
Outline: (§2)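 THP-1 cells (1.5 × 10⁶/mL) pretreated 30 min with compound, then stimulated 30 min with IFNγ (STAT1) or TNFα plus LPS (NF-κB). Nuclear extracts were analysed for DNA-binding by EMSA.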

THP-1 [5] = assay: Inhibition of TNFalpha and LPS-induced NFkappaB activation in human THP1 cells at 50 uM incubated for 30 mins prior to TNFalpha and LPS-induction measured after 30 mins by EMSA; type: cell-based; outline: as §2
[6] = target: Signal transducer and activator of transcription 3 (Homo sapiens) (UniProt P40763); assay: Inhibition of IL-6-stimulated STAT3 activation in human THP1 cells at 100 uM incubated for 30 mins prior to IL-6 stimulation measured after 15 mins by EMSA relative to control; type: cell-based; conditions: THP-1; outline: as §1

Chain of Signal transducer and activator of transcription 3 (Homo sapiens) (P40763 whole entry): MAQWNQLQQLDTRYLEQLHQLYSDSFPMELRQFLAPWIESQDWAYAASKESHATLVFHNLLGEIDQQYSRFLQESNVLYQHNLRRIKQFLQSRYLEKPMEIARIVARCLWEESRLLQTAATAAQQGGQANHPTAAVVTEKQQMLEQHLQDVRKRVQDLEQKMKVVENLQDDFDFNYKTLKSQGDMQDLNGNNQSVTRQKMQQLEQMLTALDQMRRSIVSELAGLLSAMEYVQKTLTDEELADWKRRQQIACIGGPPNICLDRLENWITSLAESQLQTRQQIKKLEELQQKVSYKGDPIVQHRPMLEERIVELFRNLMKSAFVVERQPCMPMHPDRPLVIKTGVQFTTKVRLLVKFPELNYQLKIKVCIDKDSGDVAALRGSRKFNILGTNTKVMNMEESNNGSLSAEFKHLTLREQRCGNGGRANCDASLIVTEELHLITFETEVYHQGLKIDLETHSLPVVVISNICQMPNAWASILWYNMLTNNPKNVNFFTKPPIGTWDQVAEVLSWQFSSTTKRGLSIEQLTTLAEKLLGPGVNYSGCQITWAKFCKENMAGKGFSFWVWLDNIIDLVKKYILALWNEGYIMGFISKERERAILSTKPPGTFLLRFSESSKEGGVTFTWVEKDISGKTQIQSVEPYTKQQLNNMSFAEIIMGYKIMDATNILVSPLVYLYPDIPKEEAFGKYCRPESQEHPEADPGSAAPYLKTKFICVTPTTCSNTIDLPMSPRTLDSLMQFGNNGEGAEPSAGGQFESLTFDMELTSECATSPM

inhibition [6]: 1%
SMILES: COC(=O)c1ccccc1OCCCCCCn1c2ccc(OC)cc2c2c(C)ccc(C)c21

inhibition [6]: 1%
SMILES: COC(=O)c1cc(OCCCCCCn2c3ccccc3c3ccc(O)cc32)cc(C(=O)OC)c1

inhibition [6]: 5%
SMILES: COC(=O)c1cc(OCCCCCCCn2c3ccccc3c3ccc(O)cc32)cc(C(=O)OC)c1

inhibition [6]: 3%
SMILES: COC(=O)c1ccccc1OCCCCCCn1c2ccccc2c2c(O)cccc21

inhibition [6]: 3%
SMILES: COC(=O)c1ccccc1OCCCCCn1c2ccc(OC)cc2c2c(C)ccc(C)c21

inhibition [1]: 90% | inhibition [2]: Active | inhibition [4]: inactive
SMILES: COC(=O)c1cc(OCCCCCCCn2c3ccc(OC)cc3c3c(C)ccc(C)c32)cc(C(=O)OC)c1
Activity (THP-1 [3]): inactive | inhibition (THP-1 [5]): inactive

inhibition [6]: 5%
SMILES: COC(=O)c1cc(OCCCCCCn2c3ccccc3c3c(O)cccc32)cc(C(=O)OC)c1

Second part, the compound before the results:

SMILES: COC(=O)c1cc(OCCCCCCn2c3ccc(OC)cc3c3c(C)ccc(C)c32)cc(C(=O)OC)c1
inhibition [1]: 95% | inhibition [2]: Active | Activity (THP-1 [3]): inactive | inhibition [4]: inactive | inhibition (THP-1 [5]): inactive

SMILES: COC(=O)c1cc(OCCCCCn2c3ccc(OC)cc3c3c(C)ccc(C)c32)cc(C(=O)OC)c1
inhibition [1]: 50% | inhibition [2]: Active | Activity (THP-1 [3]): inactive | inhibition [4]: inactive | inhibition (THP-1 [5]): inactive

SMILES: COC(=O)c1cc(OCCCCCn2c3ccccc3c3ccc(O)cc32)cc(C(=O)OC)c1
inhibition [6]: 1%

SMILES: COC(=O)c1ccccc1OCCCCCCn1c2ccccc2c2ccc(O)cc21
inhibition [6]: 1%

SMILES: COC(=O)c1cc(OCCCCCn2c3ccccc3c3c(O)cccc32)cc(C(=O)OC)c1
inhibition [6]: 20%

SMILES: COC(=O)c1ccccc1OCCCCCCCn1c2ccc(OC)cc2c2c(C)ccc(C)c21
inhibition [6]: 6%

SMILES: COC(=O)c1cc(OCCCCCCCn2c3ccccc3c3c(O)cccc32)cc(C(=O)OC)c1
inhibition [6]: 6%
